Residues, ends and D or L forms follow the SMILES beside them. *: point of attachment. NOTA(2S-Bn(4-NHCS)) = O=C(O)CN1CCN(CC(=O)O)C[C@H](Cc2ccc(NC(=S)*)cc2)N(CC(=O)O)CC1
Columns and labels:
[1] = MicroPET/CT imaging, GPC3-positive HepG2 tumor model; assay type: in vivo, nude mice; settings: nude, mouse, iv, 5.55 MBq, total radioactivity
Method in brief: (§1)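 Nude mice carried subcutaneous HepG2 or McA-RH7777 xenografts (n = 3 per group). Each received 5.55 MBq tracer i.v. under isoflurane. 10-min static microPET/CT scans at 30, 60 and 120 min; 3D-OSEM reconstruction, CT attenuation correction, decay-corrected. %ID/g from ROIs drawn over entire organs. Tumor/muscle, tumor/liver and tumor/kidney ratios calculated from PET data. Mean ± SD; ANOVA or t test.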

[2] = Ex vivo biodistribution, HepG2 tumor model; assay type: in vivo, mice; settings: mouse, total radioactivity
[3] = tested on: GPC3-positive HepG2 cells; assay: Cellular uptake in GPC3-positive HepG2 cells; assay type: cell-based; settings: 60 min incubation, peak value; n = 4/group, mean ± SD
Method in brief: (§2)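 Uptake of the Al[18F]F-labelled peptide (radiochemical purity >97 % by HPLC) was measured as a time course in GPC3-positive HepG2 and GPC3-negative McA-RH7777 cells. Uptake is expressed as a percentage. n = 4 per group; mean ± SD.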

[4] = tested on: GPC3-positive HepG2 cells; assay: Cell efflux in GPC3-positive HepG2 cells; assay type: cell-based; settings: for cell-associated radioactivity at end of efflux study: end of 1 h efflux study; for cell-associated radioactivity at start of efflux study: start of 1 h efflux study
Method in brief: (§3)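 Efflux of the Al[18F]F-chelated radiolabelled peptide was followed over time in GPC3-positive HepG2 and GPC3-negative McA-RH7777 hepatoma cells. Cell-associated radioactivity was tracked across the efflux period. n = 4 per group; mean ± SD.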

[5] = In vitro stability in PBS; assay type: physicochemical; settings: PBS at room temperature, 2 h incubation, HPLC analysis
Method in brief: (§4)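 Radiotracer prepared by Al[18F]F chelation: peptide, AlCl3, acetic acid and acetonitrile with [18F]fluoride, heated at 100 °C for 10 min. Product purified on a C18 cartridge, eluted with ethanol/10 mM HCl, diluted in saline and sterile-filtered. Incubated 2 h in PBS (room temperature) or mouse serum (37 °C). Percent intact tracer by reverse-phase HPLC.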

[6] = In vitro stability in mouse serum; assay type: in vitro ADME; settings: mouse serum at 37 °C, 2 h incubation, HPLC analysis
Method in brief: as §4

HepG2 cells = assay: Internalization in HepG2 cells; assay type: cell-based; settings: HepG2 cells at 2 h
[7] = MicroPET/CT imaging, GPC3-negative McA-RH7777 tumor model; assay type: in vivo, nude mice; settings: nude, mouse, iv, 5.55 MBq, total radioactivity
Method in brief: as §1

[8] = tested on: GPC3-negative McA-RH7777 cells; assay: Cellular uptake in GPC3-negative McA-RH7777 cells; assay type: cell-based; settings: 60 min incubation; n = 4/group, mean ± SD
Method in brief: as §2

[9] = tested on: GPC3-negative McA-RH7777 cells; assay: Cell efflux in GPC3-negative McA-RH7777 cells; assay type: cell-based; settings: efflux study
Method in brief: as §3

tissue to tissue ratio at 1 h ([1]; HepG2 tumor / kidneys) | tissue to tissue ratio at 0.5 h ([1]; HepG2 tumor / liver) | tissue to tissue ratio at 1 h ([1]; HepG2 tumor / liver) | tissue to tissue ratio at 2 h ([1]; HepG2 tumor / liver) | tissue to tissue ratio at 0.5 h ([1]; HepG2 tumor / muscle) | tissue to tissue ratio at 1 h ([1]; HepG2 tumor / muscle) | tissue to tissue ratio at 2 h ([1]; HepG2 tumor / muscle) | tissue uptake at 0.5 h ([1]; HepG2 tumor) [%ID/g] | tissue uptake at 1 h ([1]; HepG2 tumor) [%ID/g] | tissue uptake at 2 h ([1]; HepG2 tumor) [%ID/g] | tissue uptake at 0.5 h ([1]; kidneys) [%ID/g] | tissue uptake at 1 h ([1]; kidneys) [%ID/g] | tissue uptake at 0.5 h ([1]; liver) [%ID/g] | tissue uptake at 1 h ([1]; liver) [%ID/g] | tissue uptake at 1 h ([2]; HepG2 tumor) [%ID/g] | tissue uptake at 1 h ([2]; liver) [%ID/g] | intact radiotracer in PBS [5] [%] | SMILES | cell uptake in HepG2 cells [3] [%] | cell-associated radioactivity at end of efflux study [4] [%] | cell-associated radioactivity at start of efflux study [4] [%] | also measured
0.31 ± 0.04 | 0.43 ± 0.06 | 0.59 ± 0.14 | 0.46 ± 0.4 | 5.56 ± 1.36 | 5.13 ± 2.08 | 2.68 ± 0.29 | 2.2 ± 0.36 | 2.13 ± 0.55 | 0.73 ± 0.32 | 9.83 ± 3.69 | 7.03 ± 2.32 | 5.1 ± 0.53 | 3.7 ± 0.98 | 1.13 ± 0.02 | 2.3 ± 0.56 |  | CC(C)C[C@H](NC(=O)[C@H](CCCNC(=N)N)NC(=S)Nc1ccc(C[C@H]2CN(CC(=O)O)CCN(CC(=O)O)CCN2CC(=O)O)cc1)C(=O)N[C@@H](CC(N)=O)C(=O)N[C@H](C(=O)NCC(=O)NCC(=O)N[C@H](C(=O)N[C@@H](Cc1ccc(O)cc1)C(=O)N[C@@H](Cc1ccccc1)C(=O)N[C@@H](CC(C)C)C(=O)N[C@H](C(=O)N[C@H](C(=O)N[C@@H](CCCNC(=N)N)C(=O)N[C@@H](CCC(N)=O)C(=O)O)[C@@H](C)O)[C@@H](C)O)[C@@H](C)O)C(C)C [Al[^18F]F-GP2076] ({NOTA(2S-Bn(4-NHCS))}-RLNVGGTYFLTTRQ-OH; N-terminus and C-terminus assumed) [listing 1 of 2 here] |  |  |  | 
 |  |  |  |  |  |  |  |  |  |  |  |  |  |  |  | > 95 | CC(C)C[C@H](NC(=O)[C@H](CCCNC(=N)N)NC(=S)Nc1ccc(C[C@H]2CN(CC(=O)O)CCN(CC(=O)O)CCN2CC(=O)O)cc1)C(=O)N[C@@H](CC(N)=O)C(=O)N[C@H](C(=O)NCC(=O)NCC(=O)N[C@H](C(=O)N[C@@H](Cc1ccc(O)cc1)C(=O)N[C@@H](Cc1ccccc1)C(=O)N[C@@H](CC(C)C)C(=O)N[C@H](C(=O)N[C@H](C(=O)N[C@@H](CCCNC(=N)N)C(=O)N[C@@H](CCC(N)=O)C(=O)O)[C@@H](C)O)[C@@H](C)O)[C@@H](C)O)C(C)C [Al[^18F]F-GP2076] ({NOTA(2S-Bn(4-NHCS))}-RLNVGGTYFLTTRQ-OH; N-terminus and C-terminus assumed) [listing 2 of 2 here] | 1.08 ± 0.04 | 0.21 | 1.04 | intact radiotracer in mouse serum [6]: > 95%; internalization (HepG2 cells): < 10 % of cell uptake
0.09 ± 0.01 | 1.77 ± 0.2 | 2 ± 0.18 | 1.28 ± 0.25 | 9.11 ± 0.79 | 12.2 ± 0.62 | 6.2 ± 1.8 | 3.13 ± 0.31 | 3.37 ± 0.35 | 1.3 ± 0.17 | 39.4 ± 0.98 | 36.9 ± 2.05 | 1.8 ± 0.36 | 1.7 ± 0.26 | 1.96 ± 0.29 | 0.97 ± 0.07 |  | CC(C)C[C@H](NC(=O)[C@H](CCCNC(=N)N)NC(=O)[C@H](CC(N)=O)NC(=O)[C@H](CC(=O)O)NC(=O)[C@H](CCCNC(=N)N)NC(=O)CNC(=O)CNC(=O)CNC(=S)Nc1ccc(C[C@H]2CN(CC(=O)O)CCN(CC(=O)O)CCN2CC(=O)O)cc1)C(=O)N[C@@H](CC(N)=O)C(=O)N[C@H](C(=O)NCC(=O)NCC(=O)N[C@H](C(=O)N[C@@H](Cc1ccc(O)cc1)C(=O)N[C@@H](Cc1ccccc1)C(=O)N[C@@H](CC(C)C)C(=O)N[C@H](C(=O)N[C@H](C(=O)N[C@@H](CCCNC(=N)N)C(=O)N[C@@H](CCC(N)=O)C(=O)O)[C@@H](C)O)[C@@H](C)O)[C@@H](C)O)C(C)C [Al[^18F]F-GP2633] ({NOTA(2S-Bn(4-NHCS))}-GGGRDNRLNVGGTYFLTTRQ-OH; N-terminus and C-terminus assumed) [listing 1 of 2 here] |  |  |  | tissue to tissue ratio at 0.5 h ([7]; McA-RH7777 tumor / muscle): 3.87 ± 1.97; tissue to tissue ratio at 1 h ([7]; McA-RH7777 tumor / muscle): 6.2 ± 2.67; tissue uptake at 0.5 h ([7]; McA-RH7777 tumor): 1.75 ± 0.05 %ID/g; tissue uptake at 1 h ([7]; McA-RH7777 tumor): 1.64 ± 0.03 %ID/g; tissue uptake at 2 h ([7]; McA-RH7777 tumor): 0.66 ± 0.06 %ID/g
 |  |  |  |  |  |  |  |  |  |  |  |  |  |  |  | > 98 | CC(C)C[C@H](NC(=O)[C@H](CCCNC(=N)N)NC(=O)[C@H](CC(N)=O)NC(=O)[C@H](CC(=O)O)NC(=O)[C@H](CCCNC(=N)N)NC(=O)CNC(=O)CNC(=O)CNC(=S)Nc1ccc(C[C@H]2CN(CC(=O)O)CCN(CC(=O)O)CCN2CC(=O)O)cc1)C(=O)N[C@@H](CC(N)=O)C(=O)N[C@H](C(=O)NCC(=O)NCC(=O)N[C@H](C(=O)N[C@@H](Cc1ccc(O)cc1)C(=O)N[C@@H](Cc1ccccc1)C(=O)N[C@@H](CC(C)C)C(=O)N[C@H](C(=O)N[C@H](C(=O)N[C@@H](CCCNC(=N)N)C(=O)N[C@@H](CCC(N)=O)C(=O)O)[C@@H](C)O)[C@@H](C)O)[C@@H](C)O)C(C)C [Al[^18F]F-GP2633] ({NOTA(2S-Bn(4-NHCS))}-GGGRDNRLNVGGTYFLTTRQ-OH; N-terminus and C-terminus assumed) [listing 2 of 2 here] | 1.15 ± 0.05 | 0.27 | 1.13 | cellular uptake in McA-RH7777 cells [8]: 0.30 ± 0.03%; intact radiotracer in mouse serum [6]: > 98%; time for radioactivity to wash out to the baseline [9]: ≤ 5 min; internalization (HepG2 cells): < 10 % of cell uptake
